In publication PMC7736561 (Angewandte Chemie (International ed. in English), 2020):

Tests used:
[1] = Histology staining of bone sections; parameters: species or system mouse
Summary of the method: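 Thin sections of mouse tibia were treated with a 5 μM probe solution for 30 minutes and then imaged by fluorescence microscopy. For the demineralized comparison, slices were pre-treated with EDTA before staining. A charge-balanced, net-neutral peptide probe served as the control stain.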

Water solubility = format: physicochemical; settings: in water
[2] = Self-aggregation in water by absorption spectrum; format: physicochemical; settings: absorption spectrum in water (Figures S7, S10)
Asp-N = assay: Proteolytic degradation by Asp-N endoproteinase, LCMS analysis; format: in vitro ADME; settings: SF8(DDDDG)2 vs linear azido-DDDDG, 2 hours
Summary of the method: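 The test compound and the linear pentapeptide comparator were each incubated separately at 10 μM with Asp-N, an endoproteinase that cleaves peptide bonds on the N-terminal side of aspartic acid residues.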

[3] = Chemical stability of squaraine fluorophore in PBS; format: physicochemical; settings: pH 7.4, followed over 15 hours (Figure S11A)

water solubility (Water solubility) | self-aggregation [2] | factor by which proteolytic degradation of the peptide sequence was reduced (Asp-N) | Substance | staining of demineralized bone slices ([1]; bone slices demineralized with pre-treatment of EDTA (Figure S26)) | staining of bone histology slices ([1]; thin sections of mouse tibia bone, probe 5 μM, 30 minutes) | chemical stability, fluorescence profile of solution [3]
high water-solubility | no molecular self-aggregation | 3.8 | (DDDDG)2 (bicyclic or more) [SF8(DDDDG)2] | no staining | strongly stained the mineral segments | 
soluble | unaggregated |  | (azido-RRRG)2 [SR(azido-RRRG)2] |  |  | almost completely bleached after a few hours

Substance | water solubility (Water solubility) | self-aggregation [2] | factor by which proteolytic degradation of the peptide sequence was reduced (Asp-N) | staining of demineralized bone slices ([1]; bone slices demineralized with pre-treatment of EDTA (Figure S26)) | staining of bone histology slices ([1]; thin sections of mouse tibia bone, probe 5 μM, 30 minutes) | chemical stability, fluorescence profile of solution [3]
(azido-DDDDG)2 [SR(azido-DDDDG)2] | low solubility | formation of non-fluorescent H-aggregates |  |  |  | 
